Most compounds without a hit are left out; they make up all but 2.6% or so of the library.
Platelet DG rel = modulates dense granule release in human platelets | human platelet-rich plasma, SFLLRN dense granule ATP release, luminescence | inhibition, %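 (compounds screened at 7.5 µM in platelet-rich plasma)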 | hit rate 0.22% among 300,000;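 active = mean replicate score, as percent of positive control, at or above 50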
SENP8 block-1 = SENP8 (human) protease inhibition. inhibition, % at 20 µM. hit rate 0.64% among 360,000. Q96LD8. AID 602440. recombinant SENP8, Nedd8 substrate fluorescence; in the data active = inhibition mostly above about 40%, no sharp cut-off; inactive = mostly below about 27%
SENP8 block-2 = SENP8 protease inhibition. hit rate 1.2% among 330,000. purified SENP8, Z-RLRGG-aminoluciferin cleavage, luminescence. inhibition, % at 10 µM. Q96LD8; in the data active = inhibition above about 50%
SENP6 inh = SENP6 protease inhibition. Q9GZR1. Recombinant SENP6 catalytic domain, aminoluciferin luminescence. inhibition, % at 10 µM. hit rate 1.8% among 330,000;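 active = inhibition above about 50% at the single tested dose, limit read from the data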
Target sequence (Q9GZR1 628-1112 limits assumed): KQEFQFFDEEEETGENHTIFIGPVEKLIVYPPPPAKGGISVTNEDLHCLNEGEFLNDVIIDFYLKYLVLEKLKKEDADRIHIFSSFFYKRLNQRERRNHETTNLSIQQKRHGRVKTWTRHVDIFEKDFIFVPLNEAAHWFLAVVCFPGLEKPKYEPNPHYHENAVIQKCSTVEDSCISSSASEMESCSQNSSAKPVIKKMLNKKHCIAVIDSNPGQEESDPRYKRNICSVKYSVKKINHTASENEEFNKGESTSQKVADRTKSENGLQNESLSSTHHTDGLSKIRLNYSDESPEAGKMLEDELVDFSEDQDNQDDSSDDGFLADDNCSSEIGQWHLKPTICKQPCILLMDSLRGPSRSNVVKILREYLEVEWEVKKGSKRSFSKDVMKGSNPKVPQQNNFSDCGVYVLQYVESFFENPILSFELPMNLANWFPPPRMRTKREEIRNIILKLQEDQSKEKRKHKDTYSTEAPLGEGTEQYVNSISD
SENP7 inh = blocks the human protease SENP7; recombinant SENP7, Z-RLRGG-aminoluciferin luminescence, 40 min; AID 434973; hit rate 1.5% among 330,000; inhibition, % at 5 µM;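 active = inhibition above about 50% at the single test dose, limit read from the data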
SENP1 FRET inh = SENP1 (human) catalytic domain inhibition; hit rate 0.21% among 360,000; Q9P0U3; inhibition, % at 10 µM; recombinant SENP1 catalytic domain, CyPet-SUMO1-YPet FRET cleavage;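 active = inhibition at least 30% at 10 µM, raw YFP signal under a set limit, fluorescence ratio 0.5 to 1.5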
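Material – human SENP1 catalytic domain · Input – SENP1 enzyme, 20 pM final · Compound dosing – single concentration of 10 µM compound, 0.5% DMSO final · Timing – enzyme reaction for 50 min at room temperature, dark · Measured by – FRET fluorescence in CFP and YFP emission channels · Control set – no-enzyme wells low, DMSO-plus-enzyme wells high control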
SENP8 conf = human SENP8 inhibition, confirmed; shares compounds with SENP7 inh; inhibition, % at 12.5 µM; Recombinant SENP8, Z-RLRGG-aminoluciferin luminescence, 60 min; AID 488912; hit rate 40% among 6,200;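 active = mean inhibition across replicates above about 50%, limit read from the data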
SENP6 conf = human SENP6 inhibition, confirmed | shares compounds with SENP7 inh | recombinant SENP6, Z-RLRGG-aminoluciferin luminescence | inhibition, % at 12.5 µM | hit rate 58% among 6,200
SENP7 conf = human SENP7 inhibition, confirmed; shares compounds with SENP7 inh; recombinant SENP7, Z-RLRGG-aminoluciferin luminescence, 40 min; inhibition, % at 12.5 µM; hit rate 69% among 6,200; AID 488917
Casp3 select = inhibits human caspase-3 in SENP selectivity test; purified caspase-3, Z-DEVD-aminoluciferin luminescence, 60 min; hit rate 60% among 6,200; shares compounds with SENP7 inh; inhibition, % at 12.5 µM;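 active = mean inhibition above about 50%, limit read from the data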
SENP luc ctr = interferes with luciferase luminescence in SENP counter-screen | shares compounds with SENP7 inh | Pre-incubated SENP8/Z-RLRGG-aminoluciferin, luciferase luminescence interference | inhibition, % at 12.5 µM | hit rate 39% among 6,200;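 active = mean inhibition above about 50% when retested at one dose, limit read from the data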
Each line names hits and unclear results; the compound was inactive in the other large screens (follow-up assays come after a bar, where shown).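 The calls were made as follows, unless noted: active = mean inhibition above about 50% in the one-dose retest (limit read from the data); inactive = the rest.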

Cc1ccc(S(=O)(=O)N2CCOC23CCN(C(=O)C(=O)NCc2ccccc2)CC3)cc1	none
CCOC(=O)Nc1cccc(NC(=O)c2cc(OC)cc(OC)c2)c1	SENP6 inh 64, SENP7 inh 71 | SENP8 conf 74 | SENP6 conf 70 | SENP7 conf 88 | Casp3 select 76 | SENP luc ctr 74
Cc1cccc(/C(N)=N/OC(=O)c2ccc(Cl)cc2Cl)c1	Platelet DG rel inconclusive, SENP8 block-2 97.3, SENP6 inh 94.2, SENP7 inh 98.3 | SENP8 conf 99.1 | SENP6 conf 100.3 | SENP7 conf 103.1 | Casp3 select 98.9 | SENP luc ctr 95.5
CCOc1ccccc1CNC(=O)c1ccc(NC(=O)C2=C(C)OCCS2)cc1	none
O=C(O)c1ccccc1N/N=C/c1cc(Br)cc(Br)c1O	SENP8 block-2 92, SENP6 inh 102 | SENP8 conf 94 | SENP6 conf 98 | SENP7 conf 97 | Casp3 select 70 | SENP luc ctr inactive
O=C(O)c1ccccc1OCc1nc2ccccc2s1	SENP8 block-2 90, SENP6 inh 92, SENP7 inh 92 | SENP8 conf 91 | SENP6 conf 93 | SENP7 conf 100 | Casp3 select 85 | SENP luc ctr 79
O=C(Nc1nnc(C(F)(F)F)s1)C1COc2ccccc2O1 (stereo unspecified)	SENP8 block-2 67.4, SENP6 inh 82.7, SENP7 inh 64.3 | SENP8 conf 80.8 | SENP6 conf 80.2 | SENP7 conf 95.4 | Casp3 select 91.0 | SENP luc ctr 84.8
O=c1c2sc(-c3ccccc3)cc2nc2n1CCCCC2	SENP6 inh 54 | SENP8 conf inactive | SENP6 conf inactive | SENP7 conf 74 | Casp3 select inactive | SENP luc ctr 54
CCCc1cc(C(=O)Nc2cccc([N+](=O)[O-])c2)cs1	SENP8 block-2 59, SENP6 inh 87, SENP7 inh 72 | SENP8 conf inactive | SENP6 conf 73 | SENP7 conf 92 | Casp3 select inactive | SENP luc ctr 56
Fc1cccc2sc(N3CCOCC3)nc12	none
O=C(CCCOc1cccc(Br)c1)NCCOc1ccccc1	none
Cc1cccc(NC(=O)c2ccc3c(Cl)c4c(nc3c2)CCCC4)n1	SENP7 inh 87.0 | SENP8 conf inactive | SENP6 conf inactive | SENP7 conf inactive | Casp3 select inactive | SENP luc ctr inactive
CCCCS/C(N)=N/N=C/c1ccccc1O	none
COc1ccc(C(=O)Nc2nc3ccc(OC)cc3s2)cc1	none
CSc1ccccc1NC(=O)COC(=O)c1ccc(-n2nc(C)cc2C)cc1	none (no result: Platelet DG rel)
COc1ccccc1/C=C/C(=O)OCC(=O)Nc1ccc2c(c1)OCCO2	none (no result: Platelet DG rel)
CCOC(=O)COn1c(-c2cccc(Cl)c2)nc2ccc([N+](=O)[O-])cc21	SENP8 block-2 87, SENP6 inh 94, SENP7 inh 90 | SENP8 conf 81 | SENP6 conf 81 | SENP7 conf 92 | Casp3 select 65 | SENP luc ctr 69
CCOC(=O)Nc1ccc2nc(N3CCCCCC3)sc2c1	SENP6 inh 58 | SENP8 conf inactive | SENP6 conf inactive | SENP7 conf 69 | Casp3 select inactive | SENP luc ctr inactive
O=C1NC[C@@H](CCCCN2C[C@H](Cc3ccc(O)cc3)N(CCc3ccc(O)cc3)C(=O)C2=O)N(CCc2ccccc2)C1=O	none (no result: Platelet DG rel, SENP8 block-2, SENP6 inh, SENP7 inh)

Screening results as filed in PubChem.
